# PLC-gamma1 inh: blocks human PLC-gamma1 enzyme activity; AID 720700; actives 0.84% (n = 370,000); purified PLC-gamma1, fluorogenic substrate, fluorescence; P19174; inhibition, % at 12.2 µM; in the data active means inhibition above about 9.5%
# Target sequence (P19174 whole entry, looked up): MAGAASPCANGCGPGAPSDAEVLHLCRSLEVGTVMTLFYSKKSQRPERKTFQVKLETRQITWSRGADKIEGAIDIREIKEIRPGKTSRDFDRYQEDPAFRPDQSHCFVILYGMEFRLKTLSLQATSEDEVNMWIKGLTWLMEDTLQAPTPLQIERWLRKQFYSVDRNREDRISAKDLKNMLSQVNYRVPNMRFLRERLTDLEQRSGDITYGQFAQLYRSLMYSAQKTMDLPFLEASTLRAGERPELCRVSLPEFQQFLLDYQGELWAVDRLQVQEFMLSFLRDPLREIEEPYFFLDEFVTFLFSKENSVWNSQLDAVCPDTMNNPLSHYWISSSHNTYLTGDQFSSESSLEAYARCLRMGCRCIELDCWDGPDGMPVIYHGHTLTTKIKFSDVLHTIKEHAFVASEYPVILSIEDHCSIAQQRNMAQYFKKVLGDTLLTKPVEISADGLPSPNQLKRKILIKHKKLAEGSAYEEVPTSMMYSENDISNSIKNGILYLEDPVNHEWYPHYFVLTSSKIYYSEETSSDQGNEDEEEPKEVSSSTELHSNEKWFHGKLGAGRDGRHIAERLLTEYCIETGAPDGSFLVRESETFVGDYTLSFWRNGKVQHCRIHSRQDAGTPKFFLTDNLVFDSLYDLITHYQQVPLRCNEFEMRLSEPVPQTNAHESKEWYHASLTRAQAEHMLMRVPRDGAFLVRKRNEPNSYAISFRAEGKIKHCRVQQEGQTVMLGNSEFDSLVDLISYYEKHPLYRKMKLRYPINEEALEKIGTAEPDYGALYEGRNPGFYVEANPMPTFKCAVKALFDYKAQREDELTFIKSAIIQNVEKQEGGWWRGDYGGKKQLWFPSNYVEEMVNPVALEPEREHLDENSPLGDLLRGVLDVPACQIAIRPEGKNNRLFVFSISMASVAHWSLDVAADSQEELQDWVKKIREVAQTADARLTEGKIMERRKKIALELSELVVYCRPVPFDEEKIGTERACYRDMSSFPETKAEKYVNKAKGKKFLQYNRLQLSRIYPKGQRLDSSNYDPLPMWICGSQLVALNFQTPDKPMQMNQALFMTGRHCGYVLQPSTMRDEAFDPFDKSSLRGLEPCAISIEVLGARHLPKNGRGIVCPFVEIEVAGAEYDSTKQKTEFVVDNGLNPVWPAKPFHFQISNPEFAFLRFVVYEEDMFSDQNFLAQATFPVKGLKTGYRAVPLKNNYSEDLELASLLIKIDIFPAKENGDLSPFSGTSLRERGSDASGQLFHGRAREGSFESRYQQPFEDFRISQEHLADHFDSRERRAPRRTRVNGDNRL
# TbMetRS inhib: blocks T. brucei methionyl-tRNA synthetase activity; purified T. brucei MetRS, ATP depletion, Kinase-Glo luminescence; inhibition, % at 11.9 µM; actives 0.4% (n = 360,000); AID 624268;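 active means inhibition above a per-plate cutoff of the control wells' mean inhibition plus 3 SD, cut at about 5.5% in these data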;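 further: 0% = DMSO wells median and 100% = median of wells with control inhibitor compound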
#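 Material – parasite MetRS enzyme · Medium – HEPES-MgCl2-KCl buffer plus DTT, spermine, BSA, pyrophosphatase · Reagent – ATP, methionine and E. coli bulk tRNA substrates · Times – 15 min enzyme-compound preincubation, 2 h reaction, 10 min detection, 25 °C · Measured by – luminescence of leftover ATP · Evaluation – percent inhibition relative to median high and low control wells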
# DAGLB inhibitor: diacylglycerol lipase beta (human) inhibition. inhibition, % at 5.17 µM. actives 0.059% (n = 340,000). Q8NCG7. HEK293T DAGLB membrane lysate, EnzChek fluorogenic substrate; in the data active means inhibition above about 34%;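 further: 0% = enzyme with vehicle and 100% = wells lacking enzyme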
# HGIII-sPLA2 inh: Blocks human group III sPLA2 activity. Q9NZ20. QFRET BODIPY PC-A2 liposome hydrolysis, fluorescence. inhibition, % at 12.2 µM. actives 0.56% (n = 370,000). AID 743126;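 active means inhibition above mean plus 3 SD of compounds lying within the high and low control bounds, cut at about 19% in these data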;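 further: 0% = median of test compound wells and 100% = no enzyme DMSO wells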
# PLCb3 inh: PLC-beta3 (human) inhibition, primary screen; AID 720704; inhibition, % at 12.2 µM; actives 0.18% (n = 370,000); Purified PLC-beta3, fluorogenic substrate, fluorescence; in the data active means inhibition above about 11%;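 further: 0% = median of compound wells on plate and 100% = full blocker control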
# Starred values were filed as active, the others as inactive; · = not tested or not shown. Sampled rows, rich in hits. Any-hit rate of the full collection: about 1.9%.
SMILES,PLC-gamma1 inh,TbMetRS inhib,DAGLB inhibitor,HGIII-sPLA2 inh,PLCb3 inh
C=CCNC(=O)C1CCN(c2cncnc2)CC1,-9,·,·,18,-10
COc1ccc2ccccc2c1-c1c(C(=O)c2ccc(Br)cc2)[nH]c(N)c1C(=O)NC1CCCCC1,-4,·,·,1,-9
O=[N+]([O-])c1c(Nc2ccccc2O)cc(N2CCOCC2)c2nonc12,3,0,2,-28,1
CN1CCN(C(c2ccc(Br)cc2)c2cc(Cl)c3cccnc3c2O)CC1 (stereo not given),-17,0,-3,20*,-28
CN(c1cccc(NC(=O)c2ccccc2N(C)S(C)(=O)=O)c1)S(C)(=O)=O,5,-1,-1,3,2
Cc1cccc(NC(=S)N=Nc2c(O)[nH]c3ccccc23)c1,11*,0,11,20*,2
Cc1ccc(CN2CCCCC(NC(=O)Cc3cccs3)C2=O)cc1 (stereo not given),2,·,·,6,2
COc1cccc(C(C#N)N2N=C(C)CC2(C)C)c1O (stereo not given),12*,-1,0,0,-3
Oc1c(C(Nc2nc3ccccc3s2)c2ccco2)ccc2cccnc12 (stereo not given),-12,0,10,34*,-21
O=C(N=Nc1c(O)[nH]c2ccccc12)Nc1ccccc1,9,0,0,4,5
COc1ccc(CN(C)CCc2ccccn2)cc1OC,11*,0,1,12,13*
CC(=O)N1CCN(c2ccc(S(=O)(=O)N3CCOCC3)cc2[N+](=O)[O-])CC1,10.0*,0,1,8,10
CC1=NN(c2ccccc2)C(=O)C1=Cc1ccccc1,10*,1,5,3,5
Cc1cccc(C)c1NC(=O)C1(C)CSCC(=O)N1CCOc1ccccc1 (stereo not given),12*,0,·,13,11*
CN1CCN(C(c2ccc(F)cc2)c2ccc3cccnc3c2O)CC1 (stereo not given),·,0,1,·,·
Cc1cc(C)c2sc(N(CCCN(C)C)C(=O)c3ccc(S(=O)(=O)N4CCc5ccccc5C4)cc3)nc2c1,·,0,-7,·,·
O=C(Cc1ccccc1Cl)Nc1ccc(S(=O)(=O)Nc2nccs2)cc1,1,0,1,-31,-8
CCOC(=O)Nc1n[nH]c(NC(=O)OCC)c1[N+](=O)[O-],2,-1,1,-2,4
COCC(=O)OC1CCn2c1nc1c2C(=O)C(C)=C(NC(C)=O)C1=O (stereo not given),14*,0,-7,-5,6
Cc1cc(C)c2sc(NNC(=O)c3ccc(S(=O)(=O)N4CCc5ccccc5C4)cc3)nc2c1,-59,0,-21,45*,-64
CN(C)CCOCCOc1ccc(Cl)cc1C(C)(C)C,5,-1,0,-7,-4
C[C@@H]1CN([C@H](C)CO)C(=O)c2cc(Br)cnc2O[C@H]1CN(C)C(=O)c1ccccc1,11*,-1,-2,2,7
COC(=O)CNC(=O)c1cn(-c2ccc(C)c(C)c2)c(=O)c2ccccc12,-3,-1,2,2,-7
CCOC(=O)CSC1=C(C#N)C(=O)NC(c2ccc(OC)cc2)S1 (stereo not given),14*,-1,0,5,17*
Cc1ccc(-n2c(SC/C=C/c3ccccc3)nnc2-c2ccco2)cc1,-1,·,·,-14,-2
SMILES,PLC-gamma1 inh,TbMetRS inhib,DAGLB inhibitor,HGIII-sPLA2 inh,PLCb3 inh
CN(C)c1ccc(/C=C/c2ccc3ccccc3[n+]2C)cc1,-1,-3,14,19*,0
O=C(c1ccc(F)cc1)c1cccc(C(=O)c2ccc(F)cc2)n1,3,0,-5,1,11*
CC(CC(=O)Nc1ccc(F)cc1)S(=O)(=O)c1ccc2c(c1)NC(=O)CO2 (stereo not given),4,1,1,6,-2
C[C@@H](OC(=O)N1CCCCC1)[C@H]1O[C@]2(C)CCCC[C@H]1O2,11*,0,-4,-1,7
Cc1oc2cc([N+](=O)[O-])c(O)c([N+](=O)[O-])c2c1C(=O)c1ccc(Cl)cc1,10*,1,31,-22,11*
Cc1cc(C)c(S(=O)(=O)Nc2ccc3c(c2)CCC3)c(C)c1,13*,0,-5,-22,4
Cc1c(Cl)cccc1NC(=S)NCCC(c1ccccc1)c1ccccc1,10*,0,-11,-12,-1
CCN(CC)C(=O)CSc1nnc(-c2ccccn2)n1C,0,·,·,10,-3
COc1ccccc1CCC[C@@H](CCS(=O)(=O)C(C)C)CC1CCCCC1,0,·,·,-4,-1
CC1(C)CC(=O)C=C(c2ccccc2F)C1=O,2,·,·,-4,2
C[C@@H]1CCCCCCCCC(=O)OCCN(C(=O)OC(C)(C)C)[C@H](C)CCCCCCCCC(=O)OCCN1C(=O)OC(C)(C)C,7,0,-2,17,13*
Cc1c(C(=O)Nc2cccc(N(C)S(C)(=O)=O)c2)cccc1[N+](=O)[O-],14*,0,0,-4,14*
CCOC(=O)CSC1=C(C#N)C(=O)NC(c2ccc(OC)c(OC)c2)S1 (stereo not given),3,-1,-1,-1,2
COc1ccc(Cn2nc(C(=O)O)c3ccccc3c2=O)cc1F,-2,-1,-3,8,-11
CC(C)OC(=O)c1ccc(NCc2cc(O)ccc2O)cc1,-1,0,-3,22*,-1
O=C1CC(SCCc2nc3ccccc3[nH]2)C(=O)N1c1ccc(Cl)cc1 (stereo not given),-2,21*,2,-20,-2
c1ccc(C[C@H]2CN=C(Nc3ccccc3)N2CCC2CCCC2)cc1,10*,0,1,10,8
Cc1ccc2c(c1)-c1c(cnn1CC(=O)NCCc1ccccc1F)CO2,0,·,·,0,2
Cc1c(Cl)cccc1NC(=S)NCCC(C)C,-1,0,-5,5,8
CC1=NN(c2ccccc2)C(=O)/C1=C/c1ccc(Cl)cc1,16*,-1,4,2,3
CC(NC(=O)Cn1nc(-c2ccccc2)c2ccccc2c1=O)c1ccccc1 (stereo not given),1,-1,0,-4,4
COc1cc(CN(C)CCc2ccccn2)cc(OC)c1OC,0,-1,0,8,3
O=C(OCc1ccccc1)c1ccc(NCc2cc(O)ccc2O)cc1,-5,0,-6,26*,-6
Cc1[nH]c2ccccc2c1CC(=O)Nc1ccc(Nc2cccnc2)c(-c2ccc(C(C)(C)C)cc2)c1,-4,·,·,1,-4
CCCOc1ccc(N2C(=O)CC(SCCc3nc4ccccc4[nH]3)C2=O)cc1 (stereo not given),-1,2,-2,-28,3
O=C1OC(Nc2cc(Br)cc3cccnc23)c2ccccc21 (stereo not given),11*,2,0,2,-24
CCCC(=O)N1CCC(NS(=O)(=O)c2ccc3c(c2)CCN3C(C)=O)CC1,2,·,·,14,3

# Compound activity: PubChem BioAssay, The Scripps Research Institute Molecular Screening Center
